Results: BindingDB's records for doi:10.1021/acs.jmedchem.9b01547 (University of Oxford, 2020)

What was measured:
Utrophin [1] = molecular target: T1, Utrophin (Homo sapiens, UniProt P46939); test: Activation of human utrophin-1 in mouse mdx myoblasts by H2K-mdx utrnA-luc assay
Procedure, shortened: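 Firefly luciferase reporter gene assay in H2K-mdx utrnA-luc cells (mouse mdx myoblasts carrying a human muscle-specific utrophin A promoter). EC50 from non-linear regression curve fit of 2 biological replicates, 3 technical replicates each.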

Utrophin [2] = molecular target: T1, Utrophin; test: Activation of human utrophin-1 in iDMD cells by HTRF assay
Procedure, shortened: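 HTRF quantification of human utrophin protein in lysates of treated iDMD cells, read at 620 and 665 nm emission; top concentration 10 μM. EC50 by non-linear regression curve fit from 2 biological replicates, each with 3 technical replicates.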

T1 sequence (P46939 whole entry): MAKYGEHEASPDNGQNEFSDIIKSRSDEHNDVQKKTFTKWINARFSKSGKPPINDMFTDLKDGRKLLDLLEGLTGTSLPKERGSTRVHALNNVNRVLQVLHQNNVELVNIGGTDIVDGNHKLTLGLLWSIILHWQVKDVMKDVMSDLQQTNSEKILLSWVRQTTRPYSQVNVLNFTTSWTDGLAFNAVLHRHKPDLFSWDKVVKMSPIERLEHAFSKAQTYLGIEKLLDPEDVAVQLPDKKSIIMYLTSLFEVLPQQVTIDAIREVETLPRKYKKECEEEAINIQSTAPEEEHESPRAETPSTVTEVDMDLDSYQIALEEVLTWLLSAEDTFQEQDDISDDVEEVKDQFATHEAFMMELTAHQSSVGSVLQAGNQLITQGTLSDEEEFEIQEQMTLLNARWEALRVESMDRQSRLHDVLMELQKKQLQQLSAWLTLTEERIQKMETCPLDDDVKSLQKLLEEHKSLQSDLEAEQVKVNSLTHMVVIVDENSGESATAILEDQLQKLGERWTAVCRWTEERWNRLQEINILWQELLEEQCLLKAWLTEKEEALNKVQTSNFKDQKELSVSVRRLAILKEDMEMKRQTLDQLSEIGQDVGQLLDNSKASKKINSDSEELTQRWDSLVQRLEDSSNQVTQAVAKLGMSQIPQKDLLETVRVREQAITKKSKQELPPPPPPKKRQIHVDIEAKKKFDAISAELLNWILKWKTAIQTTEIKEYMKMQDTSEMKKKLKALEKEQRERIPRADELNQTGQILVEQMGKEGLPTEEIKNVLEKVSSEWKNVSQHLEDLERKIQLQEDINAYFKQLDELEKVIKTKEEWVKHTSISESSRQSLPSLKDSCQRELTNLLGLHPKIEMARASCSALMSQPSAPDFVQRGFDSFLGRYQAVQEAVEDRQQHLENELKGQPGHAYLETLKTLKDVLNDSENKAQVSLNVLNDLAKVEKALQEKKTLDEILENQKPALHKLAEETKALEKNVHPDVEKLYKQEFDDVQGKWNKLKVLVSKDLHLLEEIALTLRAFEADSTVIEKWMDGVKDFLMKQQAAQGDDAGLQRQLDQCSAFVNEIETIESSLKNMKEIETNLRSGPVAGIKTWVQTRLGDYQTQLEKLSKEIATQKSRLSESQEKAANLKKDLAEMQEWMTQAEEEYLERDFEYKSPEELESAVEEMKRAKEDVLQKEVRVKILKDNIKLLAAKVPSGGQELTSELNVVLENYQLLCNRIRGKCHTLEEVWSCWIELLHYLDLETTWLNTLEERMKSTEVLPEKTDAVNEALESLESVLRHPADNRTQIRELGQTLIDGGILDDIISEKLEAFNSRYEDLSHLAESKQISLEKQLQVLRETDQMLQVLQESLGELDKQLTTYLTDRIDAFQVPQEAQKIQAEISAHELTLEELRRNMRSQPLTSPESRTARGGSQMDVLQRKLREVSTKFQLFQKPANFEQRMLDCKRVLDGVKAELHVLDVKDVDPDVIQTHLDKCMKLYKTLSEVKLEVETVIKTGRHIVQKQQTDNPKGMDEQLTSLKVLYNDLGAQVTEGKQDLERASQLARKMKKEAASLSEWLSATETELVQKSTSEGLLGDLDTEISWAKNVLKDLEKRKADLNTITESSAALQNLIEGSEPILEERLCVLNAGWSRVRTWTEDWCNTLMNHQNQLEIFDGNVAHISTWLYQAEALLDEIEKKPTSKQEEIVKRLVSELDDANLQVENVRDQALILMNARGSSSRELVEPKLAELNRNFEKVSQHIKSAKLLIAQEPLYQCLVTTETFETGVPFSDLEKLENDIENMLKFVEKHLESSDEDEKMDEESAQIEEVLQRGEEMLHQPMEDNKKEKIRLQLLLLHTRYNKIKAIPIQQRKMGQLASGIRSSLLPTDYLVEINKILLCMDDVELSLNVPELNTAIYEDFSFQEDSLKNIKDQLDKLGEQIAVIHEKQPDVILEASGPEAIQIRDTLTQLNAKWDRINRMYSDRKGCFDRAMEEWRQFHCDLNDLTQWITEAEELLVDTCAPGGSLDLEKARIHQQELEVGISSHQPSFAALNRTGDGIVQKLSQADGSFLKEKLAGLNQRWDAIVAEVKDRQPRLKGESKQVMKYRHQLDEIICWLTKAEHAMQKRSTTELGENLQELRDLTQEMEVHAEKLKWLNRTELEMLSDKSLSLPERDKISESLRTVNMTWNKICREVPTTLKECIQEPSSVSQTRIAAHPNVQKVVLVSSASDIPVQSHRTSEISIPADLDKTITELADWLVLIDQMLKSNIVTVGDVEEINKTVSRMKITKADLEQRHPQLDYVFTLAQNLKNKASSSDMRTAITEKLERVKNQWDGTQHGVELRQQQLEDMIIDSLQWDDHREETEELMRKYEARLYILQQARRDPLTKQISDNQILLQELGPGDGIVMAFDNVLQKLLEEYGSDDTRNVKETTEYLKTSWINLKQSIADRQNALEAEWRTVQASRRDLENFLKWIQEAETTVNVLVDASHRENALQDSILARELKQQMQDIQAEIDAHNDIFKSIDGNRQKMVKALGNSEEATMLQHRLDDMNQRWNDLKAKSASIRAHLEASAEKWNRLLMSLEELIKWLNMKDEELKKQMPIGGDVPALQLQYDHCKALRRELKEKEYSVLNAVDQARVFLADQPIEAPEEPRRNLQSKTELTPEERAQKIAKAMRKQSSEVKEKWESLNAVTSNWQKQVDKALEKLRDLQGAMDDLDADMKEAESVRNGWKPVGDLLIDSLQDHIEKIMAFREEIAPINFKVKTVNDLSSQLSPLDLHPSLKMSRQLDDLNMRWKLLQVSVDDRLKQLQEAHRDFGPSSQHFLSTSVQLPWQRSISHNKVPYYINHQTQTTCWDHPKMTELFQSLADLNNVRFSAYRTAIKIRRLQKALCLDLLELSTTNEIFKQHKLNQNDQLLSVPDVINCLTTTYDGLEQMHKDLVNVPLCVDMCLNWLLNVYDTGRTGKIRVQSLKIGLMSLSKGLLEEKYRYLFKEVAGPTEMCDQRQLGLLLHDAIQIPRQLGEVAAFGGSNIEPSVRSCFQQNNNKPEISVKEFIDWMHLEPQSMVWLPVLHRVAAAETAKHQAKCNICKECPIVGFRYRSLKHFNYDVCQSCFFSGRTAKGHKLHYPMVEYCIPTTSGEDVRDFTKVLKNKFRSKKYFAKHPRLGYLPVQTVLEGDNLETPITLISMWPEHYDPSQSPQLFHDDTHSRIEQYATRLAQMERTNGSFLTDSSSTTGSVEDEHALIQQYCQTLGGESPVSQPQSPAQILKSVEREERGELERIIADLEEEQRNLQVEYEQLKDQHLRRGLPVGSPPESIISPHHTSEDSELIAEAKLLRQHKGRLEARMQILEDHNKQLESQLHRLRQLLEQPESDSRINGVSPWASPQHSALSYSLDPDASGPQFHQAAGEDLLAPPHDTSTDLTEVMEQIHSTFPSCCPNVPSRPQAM

| Structure (SMILES) | EC50 (Utrophin [1]) [nM] | EC50 (Utrophin [2]) [nM] |
| --- | --- | --- |
| CCS(=O)(=O)c1ccc2oc(-c3ccc4c(c3)C=C[C@H](O)[C@H]4O)nc2c1 | 370 | > 10000 |
| CCS(=O)(=O)c1ccc2oc(-c3ccc4c(c3)[C@@H](O)[C@H](O)C=C4)nc2c1 | 120 | 8350 |
| CCS(=O)(=O)c1ccc2oc(-c3ccc4ccccc4c3)nc2c1 [BMN 195] | 110 | 1280 |
